Test results: ChEMBL document CHEMBL3758117, “Discovery of indeno[1,2-b]quinoxaline derivatives as potential anticancer agents” (Eur J Med Chem, 2016)
Calls of active or inactive are those of the source. The rule behind the calls is not given here.

Key:
[1] = test system: Escherichia coli; experiment: Binding affinity to Escherichia coli negative supercoiled pBR322 DNA at 10 uM after 12 hrs by ethidium bromide staining based agarose gel electrophoresis
Summary of the method: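 Negatively supercoiled pBR322 (400 ng) in TE buffer pH 8.0 was incubated with compound at 10 μM for 12 h at room temperature. Loading buffer with sarkosyl was added. Samples were run on 1% agarose at 6 V/cm for 2.5 h in TAE pH 8.5, stained with ethidium bromide and photographed under UV.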

[2] = test system: MDA-MB-231; experiment: Antiproliferative activity against human MDA-MB-231 cells after 72 hrs by XTT assay; assay type: functional, cell-based; details: MDA-MB-231, 72 h
Summary of the method: (§1)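 Cells kept as monolayers in DMEM with 10% FBS, penicillin, streptomycin and amphotericin at 37°C, 5% CO2. Seeded at 5 x 10³ cells/well and exposed to compound for 72 h in medium with 10% FBS. XTT plus electron-coupling reagent added, 4 h at 37°C, absorbance read at 492 nm. Percent of control growth uses mean absorbance (n = 3). The 50% value is taken from the linear portion of the curve.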

[3] = Antiproliferative activity against human H1299 cells after 72 hrs by XTT assay; assay type: functional, cell-based; details: NCI-H1299, 72 h; summary of the method: as §1
[4] = Antiproliferative activity against human PC3 cells after 72 hrs by XTT assay; assay type: functional, cell-based; details: PC-3, 72 h; summary of the method: as §1
[5] = Antiproliferative activity against human HuH7 cells after 72 hrs by XTT assay; assay type: functional, cell-based; details: Huh-7, 72 h; summary of the method: as §1
[6] = test system: MRC5; experiment: Antiproliferative activity against human MRC5 cells after 72 hrs by XTT assay; assay type: cell-based; details: MRC5, 72 h; summary of the method: as §1
[7] = test system: MRC5; experiment: Selectivity index, ratio of IC50 for human MRC5 cells to IC50 for human MDA-MB-231 cells; assay type: functional
[8] = Selectivity index, ratio of IC50 for human MRC5 cells to IC50 for human H1299 cells; assay type: functional
[9] = test system: MRC5; experiment: Selectivity index, ratio of IC50 for human MRC5 cells to IC50 for human PC3 cells; assay type: functional
[10] = test system: Huh-7; experiment: Selectivity index, ratio of IC50 for human MRC5 cells to IC50 for human HuH7 cells; assay type: functional
[11] = target: T1, DNA topoisomerase 1 (Homo sapiens) (UniProt P11387); experiment: Inhibition of human DNA topoisomerase 1-mediated relaxation of supercoiled pBR322 DNA at 100 uM after 30 mins by ethidium bromide staining based agarose gel electrophoresis
T1 sequence (whole entry): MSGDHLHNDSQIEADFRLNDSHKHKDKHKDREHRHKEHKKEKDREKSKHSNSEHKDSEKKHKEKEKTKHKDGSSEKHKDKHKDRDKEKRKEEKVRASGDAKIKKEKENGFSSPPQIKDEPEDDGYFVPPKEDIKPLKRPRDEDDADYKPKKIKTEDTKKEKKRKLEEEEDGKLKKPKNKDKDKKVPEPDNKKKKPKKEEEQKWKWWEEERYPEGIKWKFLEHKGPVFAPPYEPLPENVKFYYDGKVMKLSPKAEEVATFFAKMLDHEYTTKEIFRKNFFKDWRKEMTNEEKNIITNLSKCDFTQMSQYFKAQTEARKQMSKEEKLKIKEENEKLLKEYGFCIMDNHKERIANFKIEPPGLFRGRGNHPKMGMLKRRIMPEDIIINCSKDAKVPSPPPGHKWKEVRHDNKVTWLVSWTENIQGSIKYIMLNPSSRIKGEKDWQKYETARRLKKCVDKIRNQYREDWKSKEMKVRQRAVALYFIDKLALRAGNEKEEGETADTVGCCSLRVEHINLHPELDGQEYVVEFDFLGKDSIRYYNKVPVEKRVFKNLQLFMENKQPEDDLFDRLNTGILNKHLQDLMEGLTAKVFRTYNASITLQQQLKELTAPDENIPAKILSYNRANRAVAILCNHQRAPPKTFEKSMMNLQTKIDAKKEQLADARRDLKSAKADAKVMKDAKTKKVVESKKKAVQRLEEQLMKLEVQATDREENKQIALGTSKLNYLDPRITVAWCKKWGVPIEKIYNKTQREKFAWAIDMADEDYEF
Summary of the method: (§2)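 Human topo I or topo II (2 units) was reacted with 0.2 μg supercoiled pBR322 in 20 μl Tris-HCl pH 7.5 containing KCl, DTT, EDTA, MgCl2 and BSA, with DMSO held at 0.5%, for 30 min at 37°C. The reaction was stopped with SDS. Samples were run on 1% agarose in Tris-acetate/EDTA at 1.5 V/cm for 2-3 h and stained with ethidium bromide. Relaxation was quantified by densitometry of the supercoiled band area.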

[12] = target: T1, DNA topoisomerase 1 (Homo sapiens); experiment: Inhibition of human DNA topoisomerase 1-mediated relaxation of supercoiled pBR322 DNA at 10 uM after 30 mins by ethidium bromide staining based agarose gel electrophoresis; summary of the method: as §2
[13] = target: DNA topoisomerase 2-alpha (Homo sapiens) (UniProt P11388); experiment: Inhibition of human DNA topoisomerase 2-mediated relaxation of supercoiled pBR322 DNA at 100 uM after 30 mins by ethidium bromide staining based agarose gel electrophoresis; summary of the method: as §2
Sequence of DNA topoisomerase 2-alpha (Homo sapiens) (P11388 whole entry): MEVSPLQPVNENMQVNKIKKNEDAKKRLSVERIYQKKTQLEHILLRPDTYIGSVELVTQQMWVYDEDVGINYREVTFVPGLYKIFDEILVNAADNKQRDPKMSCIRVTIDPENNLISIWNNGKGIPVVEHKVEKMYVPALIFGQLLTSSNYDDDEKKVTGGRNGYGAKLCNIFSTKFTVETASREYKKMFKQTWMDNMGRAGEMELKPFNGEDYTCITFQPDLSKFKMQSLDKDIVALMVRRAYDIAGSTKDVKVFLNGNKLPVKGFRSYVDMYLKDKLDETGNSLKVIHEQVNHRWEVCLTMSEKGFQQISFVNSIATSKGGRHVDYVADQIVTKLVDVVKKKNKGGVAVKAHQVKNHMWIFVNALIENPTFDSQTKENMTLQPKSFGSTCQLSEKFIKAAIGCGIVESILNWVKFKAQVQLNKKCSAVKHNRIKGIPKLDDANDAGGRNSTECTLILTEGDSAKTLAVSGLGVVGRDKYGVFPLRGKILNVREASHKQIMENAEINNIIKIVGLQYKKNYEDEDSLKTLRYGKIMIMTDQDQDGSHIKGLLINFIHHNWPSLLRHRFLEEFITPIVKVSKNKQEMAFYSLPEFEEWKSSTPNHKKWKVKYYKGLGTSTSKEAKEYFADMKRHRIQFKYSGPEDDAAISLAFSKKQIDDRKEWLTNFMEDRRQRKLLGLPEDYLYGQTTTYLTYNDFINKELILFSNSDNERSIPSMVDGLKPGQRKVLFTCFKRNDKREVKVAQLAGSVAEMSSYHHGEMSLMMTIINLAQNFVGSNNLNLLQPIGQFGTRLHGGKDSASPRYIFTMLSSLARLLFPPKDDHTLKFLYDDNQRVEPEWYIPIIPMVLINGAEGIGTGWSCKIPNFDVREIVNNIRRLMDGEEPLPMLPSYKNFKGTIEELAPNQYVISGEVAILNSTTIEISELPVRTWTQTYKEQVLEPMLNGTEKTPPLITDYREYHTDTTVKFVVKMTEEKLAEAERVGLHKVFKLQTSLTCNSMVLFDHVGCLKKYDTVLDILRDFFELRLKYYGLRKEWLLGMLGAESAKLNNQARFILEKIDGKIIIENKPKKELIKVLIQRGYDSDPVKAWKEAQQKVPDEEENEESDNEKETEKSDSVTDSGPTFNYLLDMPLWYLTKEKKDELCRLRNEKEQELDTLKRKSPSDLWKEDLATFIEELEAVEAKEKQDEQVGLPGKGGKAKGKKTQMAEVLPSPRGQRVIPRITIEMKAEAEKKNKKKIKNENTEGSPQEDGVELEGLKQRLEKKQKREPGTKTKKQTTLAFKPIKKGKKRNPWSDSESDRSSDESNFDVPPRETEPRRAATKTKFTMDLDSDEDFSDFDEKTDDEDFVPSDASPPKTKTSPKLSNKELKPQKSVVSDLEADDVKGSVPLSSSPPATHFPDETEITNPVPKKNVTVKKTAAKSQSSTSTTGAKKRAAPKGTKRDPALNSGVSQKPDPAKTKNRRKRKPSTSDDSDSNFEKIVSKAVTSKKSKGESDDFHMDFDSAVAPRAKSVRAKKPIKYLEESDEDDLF

[14] = target: DNA topoisomerase 2-alpha (Homo sapiens) (UniProt P11388); experiment: Inhibition of human DNA topoisomerase 2-mediated relaxation of supercoiled pBR322 DNA at 10 uM after 30 mins by ethidium bromide staining based agarose gel electrophoresis; summary of the method: as §2

| Structure (SMILES) | Activity [1] | IC50 [2] [µM] | IC50 [3] [µM] | IC50 [4] [µM] | IC50 [5] [µM] | IC50 [6] [µM] | Ratio IC50 [7] | Ratio IC50 [8] | Ratio IC50 [9] | Ratio IC50 [10] | topoisomerase 1 inhibition (active/inactive) [11] | inhibition [12] | inhibition call (active/not active) [13] | topoisomerase 2 inhibition (active/not active) [14] | inhibition [13] |
| --- | --- | --- | --- | --- | --- | --- | --- | --- | --- | --- | --- | --- | --- | --- | --- |
| Cc1cccc2nc3c(nc12)-c1ccccc1/C3=N\OCCCN(C)C.Cl | inactive | 6.84 | 7.26 | 7.01 | 5.88 | 7.86 | 1.13 | 1.08 | 1.12 | 1.34 | Active | Active | Active | inactive |  |
| CN(C)CCCNC(=O)c1cccc2nc3c(nc12)-c1ccccc1C3=O | inactive | 7.04 | 7.82 | 10.2 | 7.7 | 9.07 | 1.29 | 1.16 | 0.89 | 1.18 | Active | inactive | Active | inactive |  |
| CN(C)CCCO/N=C1\c2ccccc2-c2nc3c(CN(C)C)cccc3nc21.Cl | Active | 0.9 | 0.81 | 0.78 | 0.75 | 0.88 | 0.98 | 1.09 | 1.13 | 1.17 | Active | Active | Active | inactive |  |
| CN(C)CCCO/N=C1\c2ccccc2-c2nc3c(CN4CCCC4)cccc3nc21.Cl | Active | 0.68 | 0.92 | 0.78 | 0.32 | 0.9 | 1.32 | 0.98 | 1.15 | 2.81 | Active | Active | Active | inactive |  |
| CN(C)CCCO/N=C1\c2ccccc2-c2nc3c(CN4CCOCC4)cccc3nc21.Cl | inactive | 9.97 | 6.93 | 9.92 | 6.78 | 73.5 | 7.37 | 10.6 | 7.41 | 10.84 | Active | inactive |  | inactive | Active |
| O=C1c2ccccc2-c2nc3c(C(=O)NCCN4CCCC4)cccc3nc21 | inactive | 6.55 | 11.2 | 12 | 8.51 | 7.99 | 1.22 | 0.71 | 0.67 | 0.94 | Active | Active | Active | inactive |  |
| CN(C)CCCO/N=C1\c2ccccc2-c2nc3ccccc3nc21.Cl | inactive | 7.01 | 7.19 | 8.63 | 5.38 | 19.9 | 2.83 | 2.76 | 2.3 | 3.69 | Active | Active | Active | inactive |  |
| CN(C)CCCO/N=C1\c2ccccc2-c2nc3c(CN4CCC(N5CCCCC5)CC4)cccc3nc21.Cl | inactive | 0.99 | 5.14 | 6.12 | 0.82 | 3.49 | 3.53 | 0.68 | 0.57 | 4.26 | Active | Active | Active | inactive |  |
| CN(C)CCCO/N=C1\c2ccccc2-c2nc3c(C(=O)NCCN4CCCC4)cccc3nc21.Cl | Active | 0.45 | 5.69 | 0.68 | 0.82 | 7.89 | 17.53 | 1.39 | 11.6 | 9.62 | Active | Active | Active | Active |  |
| CN(C)CCCO/N=C1\c2ccccc2-c2nc3c(C(=O)NCCN4CCOCC4)cccc3nc21.Cl | Active | 0.99 | 9.69 | 9.78 | 5.94 | 11.5 | 11.63 | 1.19 | 1.18 | 1.94 | Active | Active | Active | inactive |  |
| Cl.c1ccc2c(c1)/C(=N\OCCN1CCCC1)c1nc3ccccc3nc1-2 | inactive | 4.92 | 7.03 | 8.51 | 6.46 | 17.7 | 3.59 | 2.51 | 2.07 | 2.73 | Active | Active | Active | inactive |  |
